Assay results taken from ChEMBL document CHEMBL1153736, “Application of ring-closing metathesis macrocyclization to the development of Tsg101-binding antagonists” (Bioorg Med Chem Lett, 2010).
Numbered stars: 1 amine (or outer) side, 2 acyl side, 3 side chain; on linkers, the order of the positions; unused ones are H or OH. Bridge positions count the residues as written; N and C are the ends. Square brackets hold non-standard residues; d marks the D form. Peptide text beside a SMILES is read from it. * marks the point of attachment. Fluorescein(5-NHCS) = O=C1OC2(c3ccc(O)cc3Oc3cc(O)ccc32)c2cc(NC(=S)*)ccc21; X3 = O=C(CN(CCCCCCC=[*:3])[*:1])[*:2]; X5 = O=C(CN(CCCCCC=[*:3])[*:1])[*:2]; X4 = O=C(CN(CCCCC=[*:3])[*:1])[*:2]; X2 = O=C(CN(CC=[*:3])[*:1])[*:2]; NAllylGly = C=CCNCC(=O)O; Ava = NCCCCC(=O)O

Each compound was assayed against T1, Tumor susceptibility gene 101 protein (Homo sapiens, UniProt Q99816) (assay: Binding affinity to ubiquitin E2 variant domain of human Tsg101 by fluorescent anisotropy). Conditions: not given.
T1 sequence (Q99816 whole entry): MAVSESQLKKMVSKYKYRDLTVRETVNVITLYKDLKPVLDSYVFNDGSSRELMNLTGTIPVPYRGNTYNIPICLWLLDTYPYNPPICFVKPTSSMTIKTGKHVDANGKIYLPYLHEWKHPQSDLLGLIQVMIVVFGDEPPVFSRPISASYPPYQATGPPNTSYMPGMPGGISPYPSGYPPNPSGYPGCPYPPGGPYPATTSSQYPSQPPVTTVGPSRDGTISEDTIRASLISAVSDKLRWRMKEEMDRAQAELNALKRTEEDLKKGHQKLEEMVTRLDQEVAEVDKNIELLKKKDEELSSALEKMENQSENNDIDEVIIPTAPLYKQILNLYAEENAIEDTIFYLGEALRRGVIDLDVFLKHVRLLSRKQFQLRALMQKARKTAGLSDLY

SMILES | Kd
C=CCN(CC(=O)N1CCC[C@H]1C(=O)N[C@H](C(=O)N[C@@H](C)C(=O)N1CCC[C@H]1C(=O)N1CCC[C@H]1C(=O)N(CC=C)CC(=O)N[C@@H](CCC(=O)O)C(N)=O)[C@@H](C)O)C(=O)[C@@H]1CCCN1C(=O)CCCCNC(=S)Nc1ccc2c(c1)C1(OC2=O)c2ccc(O)cc2Oc2cc(O)ccc21 ({Fluorescein(5-NHCS)-Ava}-P[NAllylGly]PTAPP[NAllylGly]E-NH2) | 590 µM
C[C@@H]1NC(=O)[C@H]([C@@H](C)O)NC(=O)[C@@H]2CCCN2C(=O)CN(C(=O)[C@@H]2CCCN2C(=O)CCCCNC(=S)Nc2ccc3c(c2)C2(OC3=O)c3ccc(O)cc3Oc3cc(O)ccc32)CCCC/C=C/CN(CC(=O)N[C@@H](CCC(=O)O)C(N)=O)C(=O)[C@@H]2CCCN2C(=O)[C@@H]2CCCN2C1=O ({Fluorescein(5-NHCS)-Ava}-P[X4]PTAPP[X2]E-NH2; staple (E) 2-8) | > 500 µM
C[C@@H]1NC(=O)[C@H]([C@@H](C)O)NC(=O)[C@@H]2CCCN2C(=O)[C@H](CCC(=O)O)NC(=O)CN(C(=O)CCCCNC(=S)Nc2ccc3c(c2)C2(OC3=O)c3ccc(O)cc3Oc3cc(O)ccc32)CCCCC/C=C/CN(CC(=O)N[C@@H](CCC(=O)O)C(N)=O)C(=O)[C@@H]2CCCN2C(=O)[C@@H]2CCCN2C1=O ({Fluorescein(5-NHCS)-Ava}-[X5]EPTAPP[X2]E-NH2; staple (E) 1-8) | > 500 µM

More lines, now with the values ahead:

Kd | SMILES
> 500 µM | C[C@@H]1NC(=O)[C@H]([C@@H](C)O)NC(=O)[C@@H]2CCCN2C(=O)CN(C(=O)[C@@H]2CCCN2C(=O)CCCCNC(=S)Nc2ccc3c(c2)C2(OC3=O)c3ccc(O)cc3Oc3cc(O)ccc32)CCCCC/C=C\CN(CC(=O)N[C@@H](CCC(=O)O)C(N)=O)C(=O)[C@@H]2CCCN2C(=O)[C@@H]2CCCN2C1=O ({Fluorescein(5-NHCS)-Ava}-P[X5]PTAPP[X2]E-NH2; staple (Z) 2-8)
> 500 µM | C[C@@H]1NC(=O)[C@H]([C@@H](C)O)NC(=O)[C@@H]2CCCN2C(=O)[C@H](CCC(=O)O)NC(=O)CN(C(=O)CCCCNC(=S)Nc2ccc3c(c2)C2(OC3=O)c3ccc(O)cc3Oc3cc(O)ccc32)C/C=C\CCCCCCN(CC(=O)N[C@@H](CCC(=O)O)C(N)=O)C(=O)[C@@H]2CCCN2C(=O)[C@@H]2CCCN2C1=O ({Fluorescein(5-NHCS)-Ava}-[X2]EPTAPP[X3]E-NH2; staple (Z) 1-8)

The compounds below were run on HeLa (assay: Cellular uptake in human HeLa cells assessed as fluorescence intensity by FACS analysis relative to control). Conditions: in the assay text read “fluorescence microscopy” for “FACS analysis”.
Format: ADME, cell-based
Procedure, shortened: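 Uptake of FITC-tagged peptide-peptoid hybrids was measured by fluorescence microscopy. The value is the average fluorescence intensity of treated cells, quantified from at least 20 cells taken from 4–6 fields, each field holding about 5 cells.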

Drug uptake | SMILES
74% | C=CCN(CC(=O)N1CCC[C@H]1C(=O)N[C@H](C(=O)N[C@@H](C)C(=O)N1CCC[C@H]1C(=O)N1CCC[C@H]1C(=O)N(CC=C)CC(=O)N[C@@H](CCC(=O)O)C(N)=O)[C@@H](C)O)C(=O)[C@@H]1CCCN1C(=O)CCCCNC(=S)Nc1ccc2c(c1)C1(OC2=O)c2ccc(O)cc2Oc2cc(O)ccc21 ({Fluorescein(5-NHCS)-Ava}-P[NAllylGly]PTAPP[NAllylGly]E-NH2)
